Assays:
Hepatitis C virus [1] = experiment: Antiviral activity against HCV in ET cells assessed as activity of luciferase reporter at 20 uM by subgenomic RNA replicon assay; format: functional, Hepacivirus hominis
In short: (§1)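 ET replicon cells (dicistronic HCV replicon with firefly luciferase, three adaptive mutations) seeded at 5000/well overnight in DMEM without G418; serial compound dilutions added, 3 days incubation, luciferase read by Steady-Glo. Four replicates per point; EC50 is 50% luciferase inhibition. Marginal actives given as percent inhibition versus control at 20 µM.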

[2] = Cytotoxicity against ET cells at 20uM; format: cell-based
In short: (§2)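 ET replicon cells seeded at 5000/well overnight without G418; serially diluted compound for 3 days; viability by tetrazolium-based CytoTox-1 proliferation assay. Four replicates; IC50 is the concentration cutting viability by 50%. Weak compounds given as percent of control at 20 µM.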

[3] = Cytotoxicity against human HepG2(2.2.15) cells assessed as uptake of neutral red dye after 24 hrs; format: cell-based; settings: HepG2 2.2.15, 24 h
In short: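 2.2.15 cells, confluent, dosed daily for nine consecutive days; cytotoxicity by neutral red dye uptake 24 h after the last treatment.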

Hepatitis B virus [4] = experiment: Antiviral activity against HBV in human HepG2(2.2.15) cells assessed as extracellular HBV virion DNA level after 24 hrs; format: functional, organism-based; settings: HepG2 2.2.15, 24 h
In short: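 Confluent HBV-producing 2.2.15 cell cultures were given nine consecutive daily doses of compound. Extracellular HBV DNA was measured by quantitative blot hybridization 24 h after the last dose. Cytotoxicity was read by neutral red uptake 24 h after the last dose.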

Hepatitis C virus [5] = experiment: Antiviral activity against HCV in human Huh7 cells assessed as reduction of viral level after 5 days by RNA subgenomic replicon assay; format: functional, organism-based, Hepacivirus hominis; settings: Huh-7, 120 h
In short: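 Huh-7 clone B subgenomic replicon cells seeded at 3000/well, compounds added in duplicate at two dilutions right after seeding; 5 days at 37 °C, 5% CO2. Total RNA isolated; replicon RNA and rRNA control amplified by multiplex one-step real-time RT-PCR. Activity as ΔCt versus no-drug control; EC50/EC90 for 50%/90% reduction.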

[6] = Cytotoxicity against human Huh7 cells assessed as rRNA level after 5 days; format: cell-based; settings: huh-7, 120 h
In short: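 Huh-7 cells carrying a subgenomic HCV replicon (clone B) were seeded at 3000 cells/well. Compound was added in duplicate at two dilutions right after seeding, then cells were incubated 5 days at 37 °C, 5% CO2. Total RNA was isolated, and replicon RNA and an rRNA internal control were co-amplified by one-step multiplex real-time RT-PCR.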

[7] = Cytotoxicity against ET cells; format: cell-based; settings: for IC50: ET; in short: as §2
Hepatitis C virus [8] = experiment: Antiviral activity against HCV in ET cells assessed as activity of luciferase reporter by subgenomic RNA replicon assay; format: functional, organism-based, Hepacivirus hominis; in short: as §1
Hepatitis B virus [9] = experiment: Antiviral activity against HBV in human HepG2(2.2.15) cells assessed as replication intermediates after 24 hrs; format: functional, organism-based; settings: HepG2 2.2.15, 24 h
In short: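 Confluent 2.2.15 cultures in 96-well format given nine consecutive daily doses; HBV DNA quantified by blot hybridization 24 h after the last treatment.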

[10] = Selectivity index, EC50 for HCV to IC50 for ET cells; format: functional
In short: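 SI50 from ET replicon luciferase EC50 (3-day assay) and CytoTox-1 viability IC50, each averaged from four replicates.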

Hepatitis B virus [11] = experiment: Antiviral activity against adefovir-resistant HBV reverse transcriptase M204V mutant in human Huh7 cells after 4 days by intracellular HBV DNA replication assay; format: functional, organism-based; settings: Huh-7, 96 h
In short: (§3)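 In a 5-day transient transfection assay, cells expressed wild-type or lamivudine- or adefovir-resistant HBV mutants. After 4 days of drug treatment, intracellular HBV DNA replication intermediates were quantified by Southern blot hybridization.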

Hepatitis B virus [12] = experiment: Antiviral activity against adefovir-resistant HBV reverse transcriptase LM/reverse transcriptase MV double mutant in human Huh7 cells after 4 days by intracellular HBV DNA replication assay; format: functional, organism-based; settings: Huh-7, 96 h; in short: as §3
Hepatitis B virus [13] = experiment: Antiviral activity against adefovir-resistant wild type HBV in human Huh7 cells after 4 days by intracellular HBV DNA replication assay; format: functional, organism-based; settings: Huh-7, 96 h; in short: as §3
Hepatitis B virus [14] = experiment: Antiviral activity against adefovir-resistant HBV reverse transcriptase L180M mutant in human Huh7 cells after 4 days by intracellular HBV DNA replication assay; format: functional, organism-based; settings: Huh-7, 96 h; in short: as §3
Hepatitis B virus [15] = experiment: Antiviral activity against adefovir-resistant HBV reverse transcriptase 236T mutant in human Huh7 cells after 4 days by intracellular HBV DNA replication assay; format: functional, organism-based; settings: Huh-7, 96 h; in short: as §3
Hepatitis B virus [16] = experiment: Antiviral activity against adefovir-resistant HBV reverse transcriptase M204I mutant in human Huh7 cells after 4 days by intracellular HBV DNA replication assay; format: functional, organism-based; settings: Huh-7, 96 h; in short: as §3
Hepatitis B virus [17] = experiment: Antiviral activity against lamivudine-resistant HBV reverse transcriptase M204I mutant in human Huh7 cells after 4 days by intracellular HBV DNA replication assay; format: functional, organism-based; settings: Huh-7, 96 h; in short: as §3
Hepatitis B virus [18] = experiment: Antiviral activity against lamivudine-resistant wild type HBV in human Huh7 cells after 4 days by intracellular HBV DNA replication assay; format: functional, organism-based; settings: Huh-7, 96 h
In short: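 Transient transfection of HBV into cells, 5-day assay; compounds applied for 4 days, then intracellular HBV DNA replication intermediates quantified by Southern blot hybridization to derive EC50.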

Hepatitis B virus [19] = experiment: Antiviral activity against lamivudine-resistant HBV reverse transcriptase 236T mutant in human Huh7 cells after 4 days by intracellular HBV DNA replication assay; format: functional, organism-based; settings: Huh-7, 96 h; in short: as §3
Hepatitis B virus [20] = experiment: Antiviral activity against lamivudine-resistant HBV reverse transcriptase M204V mutant in human Huh7 cells after 4 days by intracellular HBV DNA replication assay; format: functional, organism-based; settings: Huh-7, 96 h; in short: as §3
Hepatitis B virus [21] = experiment: Antiviral activity against lamivudine-resistant HBV reverse transcriptase L180M mutant in human Huh7 cells after 4 days by intracellular HBV DNA replication assay; format: functional, organism-based; settings: Huh-7, 96 h; in short: as §3
Hepatitis B virus [22] = experiment: Antiviral activity against lamivudine-resistant HBV reverse transcriptase LM/reverse transcriptase MV double mutant in human Huh7 cells after 4 days by intracellular HBV DNA replication assay; format: functional, organism-based; settings: Huh-7, 96 h; in short: as §3

`N#Cc1cn([C@@H]2C=C(CO)[C@@H](O)[C@H]2O)c2ncnc(N)c12` gave an Activity (Hepatitis C virus [1]) of 0.5%, an Activity [2] of 103.3% and an IC50 [3] of over 300 µM. The EC50 (Hepatitis B virus [4]) was over 10 µM.
Work on `C[C@@]1(O)[C@H](O)[C@@H](CO)O[C@H]1n1ccc(N)nc1=O` yielded an EC50 (Hepatitis C virus [5]) of 3.5 µM, an EC90 (Hepatitis C virus [5]) of 11 µM and a CC50 [6] of over 50 µM.
In the case of `Nc1ccn([C@@H]2O[C@H](CO)[C@@H](O)[C@]2(O)F)c(=O)n1`, the EC50 (Hepatitis C virus [5]) is reported as 1.7 µM, the EC90 (Hepatitis C virus [5]) is reported as 5.3 µM and the CC50 [6] is reported as over 50 µM.
In the case of `Nc1ncnc2c1c(F)cn2[C@@H]1C=C(CO)[C@@H](O)[C@H]1O`, the Activity (Hepatitis C virus [1]) is reported as 9.5%, the Activity ([7]; et) is reported as 112.7% and the IC50 [3] is reported as over 300 µM. The EC50 (Hepatitis B virus [4]) was over 10 µM.
Work on `Nc1ncnc2c1c(Cl)cn2[C@@H]1C=C(CO)[C@@H](O)[C@H]1O` yielded an EC50 (Hepatitis C virus [8]) of 14.7 µM, an IC50 [7] of 50.1 µM and an IC50 [3] of over 300 µM. The EC50 (Hepatitis B virus [4]) was over 10 µM.
`Nc1ncnc2c1c(Br)cn2[C@@H]1C=C(CO)[C@@H](O)[C@H]1O` showed an EC50 (Hepatitis C virus [8]) of 16.7 µM, an IC50 [7] of 41.7 µM and an IC50 [3] of over 300 µM. For the same compound, the EC50 (Hepatitis B virus [4]) was over 10 µM.
For `Nc1ncnc2c1c(I)cn2[C@@H]1C=C(CO)[C@@H](O)[C@H]1O`, the EC50 (Hepatitis C virus [8]) was 2.1 µM, the IC50 [7] was 15 µM and the IC50 [3] was over 300 µM. It also gave an EC50 (Hepatitis B virus [9]) of 1.6 µM and an EC50 (Hepatitis B virus [4]) of 0.43 µM.
Work on `Nc1ncnc2c1c([N+](=O)[O-])cn2[C@@H]1C=C(CO)[C@@H](O)[C@H]1O` yielded an Activity [2] of 101.5%, an IC50 [3] of over 300 µM and an EC50 (Hepatitis B virus [4]) of over 10 µM.
`C=Cc1cn([C@@H]2C=C(CO)[C@@H](O)[C@H]2O)c2ncnc(N)c12` gave an Activity (Hepatitis C virus [1]) of 49.2%, an Activity [2] of 99.7% and an IC50 [3] of over 300 µM. It also gave an EC50 (Hepatitis B virus [9]) of 10 µM and an EC50 (Hepatitis B virus [4]) of 3.3 µM.
With `C#Cc1cn([C@@H]2C=C(CO)[C@@H](O)[C@H]2O)c2ncnc(N)c12` the EC50 (Hepatitis C virus [8]) was 20.1 µM, the IC50 [7] was 48.9 µM and the IC50 [3] was over 300 µM. It also gave an EC50 (Hepatitis B virus [9]) of 1.8 µM and an EC50 (Hepatitis B virus [4]) of 0.32 µM.
`NC(=O)c1cn([C@@H]2C=C(CO)[C@@H](O)[C@H]2O)c2ncnc(N)c12` showed an EC50 (Hepatitis C virus [8]) of 1.8 µM, an IC50 [7] of 11.8 µM and an IC50 [3] of 300 µM. The EC50 (Hepatitis B virus [4]) was over 10 µM.
Work on `C[C@@]1(O)[C@H](O)[C@@H](CO)O[C@H]1n1cnc2c(N)ncnc21` yielded an EC50 (Hepatitis C virus [8]) of 0.15 µM, an IC50 [7] of over 10 µM and a Ratio [10] of over 66.7.
Compound `Nc1ncnc2c1ncn2CCOCP(=O)(O)O` [ADEFOVIR] has an EC50 (Hepatitis B virus [11]) of 1.5 µM, an EC50 (Hepatitis B virus [12]) of 1.6 µM and an EC50 (Hepatitis B virus [13]) of 1.3 µM. For the same compound, the EC50 (Hepatitis B virus [14]) was 1.6 µM, the EC50 (Hepatitis B virus [15]) was 7.7 µM and the EC50 (Hepatitis B virus [16]) was 1.8 µM.
Compound `Nc1ccn([C@@H]2CS[C@H](CO)O2)c(=O)n1` [LAMIVUDINE] has an EC50 (Hepatitis B virus [11]) of 1.5 µM, an EC50 (Hepatitis B virus [17]) of over 100 µM and an EC50 (Hepatitis B virus [12]) of 1.6 µM. The EC50 (Hepatitis B virus [13]) was 1.3 µM, the EC50 (Hepatitis B virus [18]) was 0.2 µM and the EC50 (Hepatitis B virus [19]) was 0.3 µM. It also gave an EC50 (Hepatitis B virus [20]) of over 100 µM, an EC50 (Hepatitis B virus [14]) of 1.6 µM and an EC50 (Hepatitis B virus [15]) of 7.7 µM. For the same compound, the EC50 (Hepatitis B virus [16]) was 1.8 µM, the IC50 [3] was over 2000 µM and the EC50 (Hepatitis B virus [21]) was 10 µM. For the same compound, the EC50 (Hepatitis B virus [22]) was over 100 µM, the EC50 (Hepatitis B virus [9]) was 0.15 µM and the EC50 (Hepatitis B virus [4]) was 0.048 µM.

From ChEMBL document CHEMBL1139357, “Synthesis and anti-hepatitis B virus and anti-hepatitis C virus activities of 7-deazaneplanocin A analogues in vitro” (J Med Chem, 2009)
